Source: ChEMBL document CHEMBL3792331, “Identification and synthesis of potent and selective pyridyl-isoxazole based agonists of sphingosine-1-phosphate 1 (S1P1)” (Bioorg Med Chem Lett, 2016)

Experiments:
Plasma = assay: Ratio of plasma concentration Lewis rat at 1 mg/kg, po after 4 hrs to plasma concentration Lewis rat at 1 mg/kg, po after 24 hrs; assay type: ADME, organism-based; conditions: in vivo
Outline: (§1)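 Lewis rats given 1.0 mg/kg orally as solution or suspension in vehicle. Plasma drug concentration measured in blood drawn at 4 h and 24 h; 4 h/24 h ratio taken from these values.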

[1] = biological target: Sphingosine 1-phosphate receptor 1 (Homo sapiens, UniProt P21453); assay: Agonist activity at human S1P1 receptor expressed in CHO cell membranes assessed as stimulation of [35S]GTPgamma binding incubated for 45 mins by liquid scintillation counting method
Sequence of Sphingosine 1-phosphate receptor 1 (P21453 whole entry): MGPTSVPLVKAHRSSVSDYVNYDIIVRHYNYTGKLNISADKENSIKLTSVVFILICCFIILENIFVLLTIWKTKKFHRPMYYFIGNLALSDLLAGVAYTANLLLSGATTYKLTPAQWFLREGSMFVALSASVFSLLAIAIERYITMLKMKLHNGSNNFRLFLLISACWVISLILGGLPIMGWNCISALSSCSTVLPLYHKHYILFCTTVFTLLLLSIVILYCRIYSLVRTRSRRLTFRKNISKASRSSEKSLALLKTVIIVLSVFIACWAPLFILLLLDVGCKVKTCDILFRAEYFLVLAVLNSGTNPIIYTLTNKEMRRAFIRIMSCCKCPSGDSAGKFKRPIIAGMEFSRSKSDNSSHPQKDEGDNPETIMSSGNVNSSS
Outline: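 Membranes from S1P1/CHO cells (S1P1) or EDG3-Ga15-bla HEK293T cells (S1P3), final protein […], with 3-fold compound dilutions. Buffer: 20 mM HEPES pH 7.5, 10 mM MgCl2, 150 mM NaCl, 1 mM EGTA, 1 mM DTT, GDP, 0.1% fatty acid free BSA, saponin. [35S]GTP 0.2 nM final. Room temperature, 45 min. Filtered, washed with water, dried 60 °C. EC50 taken at 50% of each compound's Ymax.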

Rattus norvegicus [2] = assay: Reduction in circulating lymphocytes in Lewis rat at 1 mg/kg, po after 24 hrs; assay type: functional
Outline: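 Healthy Lewis rats dosed orally with test article as solution or suspension in vehicle, or vehicle alone. Blood drawn at 4 h and 24 h. Circulating lymphocyte percentage measured by hematology analyzer, expressed as reduction versus the vehicle group. Group average, n = 3–4.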

[3] = Plasma concentration Lewis rat at 1 mg/kg, po after 24 hrs; assay type: ADME, organism-based; outline: as §1
CHO [4] = assay: Selectivity index, ratio of EC50 for agonist activity at human S1P4 receptor to EC50 for agonist activity at human S1P1 receptor expressed in CHO cell membranes; assay type: cell-based
CHO [5] = assay: Selectivity index, ratio of EC50 for agonist activity at human S1P5 receptor to EC50 for agonist activity at human S1P1 receptor expressed in CHO cell membranes; assay type: cell-based
[6] = Protein binding in human plasma; assay type: ADME, cell-free; conditions: read-out: PPB (converted)
[7] = Protein binding in mouse plasma; assay type: ADME, cell-free; conditions: read-out: PPB (converted)
[8] = Protein binding in rat plasma; assay type: ADME, cell-free; conditions: read-out: PPB (converted)
[9] = Protein binding in dog plasma; assay type: ADME, cell-free, Canis lupus familiaris; conditions: read-out: PPB (converted)
Salmonella typhimurium = assay: Mutagenicity in Salmonella typhimurium; assay type: toxicity, organism-based; conditions: salmonella enterica subsp. enterica serovar typhimurium
hERG (KCNH2) [10] = biological target: T1, hERG (KCNH2) (Homo sapiens, UniProt Q12809); assay: Inhibition of human ERG at 10 uM by patch clamp assay
T1 sequence (Q12809 whole entry): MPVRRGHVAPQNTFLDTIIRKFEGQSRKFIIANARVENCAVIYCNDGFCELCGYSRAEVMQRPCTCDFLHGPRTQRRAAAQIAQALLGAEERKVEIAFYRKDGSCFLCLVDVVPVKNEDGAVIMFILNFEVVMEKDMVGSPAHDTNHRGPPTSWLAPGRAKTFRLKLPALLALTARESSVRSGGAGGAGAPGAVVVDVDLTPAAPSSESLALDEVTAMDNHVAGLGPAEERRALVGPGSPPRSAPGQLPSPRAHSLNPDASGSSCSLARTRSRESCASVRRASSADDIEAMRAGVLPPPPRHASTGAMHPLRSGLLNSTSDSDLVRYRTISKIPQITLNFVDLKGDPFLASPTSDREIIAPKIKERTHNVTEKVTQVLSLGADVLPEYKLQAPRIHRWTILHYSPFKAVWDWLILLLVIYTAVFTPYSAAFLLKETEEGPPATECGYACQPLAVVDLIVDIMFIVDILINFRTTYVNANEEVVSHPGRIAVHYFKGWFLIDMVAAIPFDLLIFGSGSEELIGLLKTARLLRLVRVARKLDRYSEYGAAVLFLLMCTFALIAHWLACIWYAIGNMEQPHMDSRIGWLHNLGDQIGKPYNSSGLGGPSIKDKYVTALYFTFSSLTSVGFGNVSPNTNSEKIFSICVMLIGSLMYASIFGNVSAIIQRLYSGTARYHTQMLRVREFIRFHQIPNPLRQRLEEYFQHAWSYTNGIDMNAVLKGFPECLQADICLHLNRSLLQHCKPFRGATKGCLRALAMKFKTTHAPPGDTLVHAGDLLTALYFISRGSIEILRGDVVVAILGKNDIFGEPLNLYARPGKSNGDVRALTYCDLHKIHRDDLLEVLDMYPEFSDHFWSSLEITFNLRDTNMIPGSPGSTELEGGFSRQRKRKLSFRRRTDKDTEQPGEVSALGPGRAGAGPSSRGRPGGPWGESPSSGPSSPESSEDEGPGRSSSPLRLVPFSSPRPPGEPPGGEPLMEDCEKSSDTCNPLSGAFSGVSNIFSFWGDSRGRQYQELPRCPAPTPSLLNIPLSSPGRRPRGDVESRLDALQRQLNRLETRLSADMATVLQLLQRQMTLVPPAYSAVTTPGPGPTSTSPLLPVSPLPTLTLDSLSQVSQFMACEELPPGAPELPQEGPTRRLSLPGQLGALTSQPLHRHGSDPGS

hERG (KCNH2) [11] = biological target: T1, hERG (KCNH2); assay: Inhibition of human ERG at 30 uM by patch clamp assay
Homo sapiens = species: Homo sapiens; assay: Inhibition of potassium channel (unknown origin) at 10 uM by patch clamp assay
Cytochrome P450 2B6 = biological target: T2, Cytochrome P450 2B6 (Homo sapiens, UniProt P20813); assay: Inhibition of CYP2B6 (unknown origin); assay type: ADME
T2 sequence (P20813 whole entry): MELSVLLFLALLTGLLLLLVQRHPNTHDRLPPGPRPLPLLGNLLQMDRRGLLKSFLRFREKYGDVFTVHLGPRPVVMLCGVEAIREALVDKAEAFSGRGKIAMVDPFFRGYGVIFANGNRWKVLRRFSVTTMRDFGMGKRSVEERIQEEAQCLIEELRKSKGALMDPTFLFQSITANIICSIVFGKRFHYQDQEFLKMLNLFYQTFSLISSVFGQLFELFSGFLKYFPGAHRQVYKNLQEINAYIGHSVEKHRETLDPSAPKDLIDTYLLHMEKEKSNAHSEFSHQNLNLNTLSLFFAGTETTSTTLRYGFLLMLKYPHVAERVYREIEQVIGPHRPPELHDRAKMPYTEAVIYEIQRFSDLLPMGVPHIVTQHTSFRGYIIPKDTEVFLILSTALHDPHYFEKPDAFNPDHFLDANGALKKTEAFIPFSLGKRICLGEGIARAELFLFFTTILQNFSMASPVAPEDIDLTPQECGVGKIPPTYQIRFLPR

Cytochrome P450 2C8 = biological target: T3, Cytochrome P450 2C8 (Homo sapiens, UniProt P10632); assay: Inhibition of CYP2C8 (unknown origin); assay type: ADME
T3 sequence (P10632 whole entry): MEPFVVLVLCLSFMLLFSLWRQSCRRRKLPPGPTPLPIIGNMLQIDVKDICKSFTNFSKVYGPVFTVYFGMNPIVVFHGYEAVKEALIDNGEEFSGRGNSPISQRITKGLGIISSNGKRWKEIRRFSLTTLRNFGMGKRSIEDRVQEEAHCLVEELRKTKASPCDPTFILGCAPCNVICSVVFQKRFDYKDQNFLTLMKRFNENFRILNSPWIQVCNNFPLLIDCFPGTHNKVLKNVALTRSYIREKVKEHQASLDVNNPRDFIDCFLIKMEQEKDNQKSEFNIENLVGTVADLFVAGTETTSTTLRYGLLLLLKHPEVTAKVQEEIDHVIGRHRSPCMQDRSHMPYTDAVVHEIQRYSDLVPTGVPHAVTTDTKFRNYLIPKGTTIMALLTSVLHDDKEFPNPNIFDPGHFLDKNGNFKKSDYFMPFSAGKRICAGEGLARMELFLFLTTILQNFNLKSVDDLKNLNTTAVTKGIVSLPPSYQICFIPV

Cytochrome P450 2C9 = Cytochrome P450 2C9 (Homo sapiens, UniProt P11712); assay: Inhibition of CYP2C9 (unknown origin); assay type: ADME
Sequence of Cytochrome P450 2C9 (P11712 whole entry): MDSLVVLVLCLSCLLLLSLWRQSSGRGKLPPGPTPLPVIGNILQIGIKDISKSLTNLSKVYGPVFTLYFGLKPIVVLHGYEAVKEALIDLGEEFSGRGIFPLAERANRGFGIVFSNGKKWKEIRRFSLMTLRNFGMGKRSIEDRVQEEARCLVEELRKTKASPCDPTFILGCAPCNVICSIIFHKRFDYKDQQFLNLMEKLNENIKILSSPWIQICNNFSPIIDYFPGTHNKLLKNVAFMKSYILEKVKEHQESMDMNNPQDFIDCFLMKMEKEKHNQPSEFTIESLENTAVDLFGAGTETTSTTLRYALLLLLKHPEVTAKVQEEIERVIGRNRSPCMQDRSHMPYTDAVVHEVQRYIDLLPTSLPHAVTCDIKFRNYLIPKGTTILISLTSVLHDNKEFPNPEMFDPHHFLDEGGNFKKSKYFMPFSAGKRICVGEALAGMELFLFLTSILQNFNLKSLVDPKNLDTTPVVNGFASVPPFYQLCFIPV

Cytochrome P450 2C19 = Cytochrome P450 2C19 (Homo sapiens, UniProt P33261); assay: Inhibition of CYP2C19 (unknown origin); assay type: ADME
Sequence of Cytochrome P450 2C19 (P33261 whole entry): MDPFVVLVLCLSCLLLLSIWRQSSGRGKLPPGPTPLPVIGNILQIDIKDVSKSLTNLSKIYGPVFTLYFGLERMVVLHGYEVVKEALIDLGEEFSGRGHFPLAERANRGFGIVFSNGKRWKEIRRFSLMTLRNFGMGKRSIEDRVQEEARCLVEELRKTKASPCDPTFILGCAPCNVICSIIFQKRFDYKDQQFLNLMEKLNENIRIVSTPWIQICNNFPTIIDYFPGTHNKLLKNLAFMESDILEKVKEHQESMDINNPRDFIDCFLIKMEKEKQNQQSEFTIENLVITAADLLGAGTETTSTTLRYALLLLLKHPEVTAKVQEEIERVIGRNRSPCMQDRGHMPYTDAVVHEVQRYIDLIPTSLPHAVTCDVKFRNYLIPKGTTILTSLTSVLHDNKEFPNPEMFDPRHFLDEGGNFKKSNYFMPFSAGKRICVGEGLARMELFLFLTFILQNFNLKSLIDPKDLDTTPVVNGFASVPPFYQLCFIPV

Cytochrome P450 2D6 = Cytochrome P450 2D6 (Homo sapiens, UniProt P10635); assay: Inhibition of CYP2D6 (unknown origin); assay type: ADME
Sequence of Cytochrome P450 2D6 (P10635 whole entry): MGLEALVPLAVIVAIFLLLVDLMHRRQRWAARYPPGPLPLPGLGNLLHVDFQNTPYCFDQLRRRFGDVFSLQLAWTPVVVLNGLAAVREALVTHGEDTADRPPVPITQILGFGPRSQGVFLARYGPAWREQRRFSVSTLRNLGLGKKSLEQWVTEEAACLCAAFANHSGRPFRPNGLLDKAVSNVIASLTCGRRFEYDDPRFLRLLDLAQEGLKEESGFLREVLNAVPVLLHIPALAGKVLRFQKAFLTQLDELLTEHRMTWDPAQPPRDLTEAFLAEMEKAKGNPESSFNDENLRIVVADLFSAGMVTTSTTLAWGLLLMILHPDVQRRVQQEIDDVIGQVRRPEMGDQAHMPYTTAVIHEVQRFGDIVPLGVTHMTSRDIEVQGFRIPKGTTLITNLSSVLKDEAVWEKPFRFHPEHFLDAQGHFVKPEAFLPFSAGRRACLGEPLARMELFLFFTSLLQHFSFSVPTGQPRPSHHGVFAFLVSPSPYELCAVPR

Liver microsome = assay: Stability in rat liver microsomes assessed as compound remaining; assay type: ADME
[12] = Stability in mouse liver microsomes assessed as compound remaining; assay type: ADME
[13] = Clearance in mouse at 2 mg/kg, iv; assay type: ADME, organism-based; conditions: in vivo
Mus musculus = assay: Clearance in mouse at 2 mg/kg, iv relative to hepatic blood flow; assay type: ADME, organism-based, Liver; conditions: in vivo
[14] = Oral bioavailability in mouse at 5 mg/kg; assay type: ADME, organism-based; conditions: in vivo
[15] = Half life in rat at 2 mg/kg, iv; assay type: ADME, organism-based; conditions: in vivo
[16] = Clearance in rat at 2 mg/kg, iv; assay type: ADME, organism-based; conditions: in vivo
Rattus norvegicus [17] = assay: Clearance in rat at 2 mg/kg, iv relative to hepatic blood flow; assay type: ADME, organism-based, Liver; conditions: in vivo
[18] = Oral bioavailability in rat at 5 mg/kg; assay type: ADME, organism-based; conditions: in vivo
Cynomolgus monkey = assay: Clearance in cynomolgus monkey at 1 mg/kg, iv relative to hepatic blood flow; assay type: ADME, organism-based, Macaca fascicularis, Liver; conditions: in vivo
[19] = Oral bioavailability in cynomolgus monkey at 1 mg/kg; assay type: ADME, organism-based, Macaca fascicularis; conditions: in vivo
[20] = Clearance in dog at 1 mg/kg, iv; assay type: ADME, organism-based, Canis lupus familiaris; conditions: in vivo
Canis familiaris [21] = assay: Clearance in dog at 1 mg/kg, iv relative to hepatic blood flow; assay type: ADME, organism-based, Canis lupus familiaris, Liver; conditions: in vivo
Canis familiaris [22] = assay: Ratio of Cmax to Cmin in dog at 1 mg/kg, po; assay type: ADME, organism-based, Canis lupus familiaris; conditions: in vivo

O=C(O)C1CN(Cc2ccc(-c3noc(-c4onc(-c5ccccn5)c4C(F)(F)F)n3)cc2)C1
Ratio (Plasma): 47
EC50 [1]: 0.00071 µM
inhibition in vivo at 1 mg/kg (Rattus norvegicus [2]): 80%
concentration at 24 h [3]: 54 nM
Ratio EC50 (CHO [4]): 3.2
Ratio EC50 (CHO [5]): 3.2
fraction unbound [6]: 0.005
fraction unbound [7]: 0.006
fraction unbound [8]: 0.024
fraction unbound [9]: 0.274
Activity (Salmonella typhimurium): Non-toxic
inhibition at 10 µM (hERG (KCNH2) [10]): 13%
inhibition at 30 µM (hERG (KCNH2) [11]): 34%
inhibition (Homo sapiens): 12%
IC50 (Cytochrome P450 2B6): > 40 µM
IC50 (Cytochrome P450 2C8): > 40 µM
IC50 (Cytochrome P450 2C9): > 40 µM
IC50 (Cytochrome P450 2C19): > 40 µM
IC50 (Cytochrome P450 2D6): > 40 µM
Stability (Liver microsome): 100%
Stability [12]: 100%
clearance [13]: 0.3 mL/min/kg
CL (Mus musculus): < 1%
bioavailability [14]: 70%
half-life [15]: 4.8 h
clearance [16]: 1 mL/min/kg
CL (Rattus norvegicus [17]): 1.4%
bioavailability [18]: 100%
CL (Cynomolgus monkey): 32%
bioavailability [19]: 12%
clearance [20]: 2.6 mL/min/kg
CL (Canis familiaris [21]): 8.4%
Ratio (Canis familiaris [22]): 7.4
